# Published values of several laboratories.
# Cell line: HeLa
# Effect on: cell growth or viability
SMILES,test,setting,IC50
CC[C@H](C)[C@@H]([C@@H](CC(=O)N1CCC[C@H]1[C@H](OC)[C@@H](C)C(=O)N[C@H](C)[C@@H](O)c1ccccc1)OC)N(C)C(=O)[C@@H](NC(=O)[C@H](C(C)C)N(C)C(=O)OCc1ccc(NC(=O)[C@H](CCCNC(N)=O)NC(=O)[C@@H](NC(=O)CCCCCN2C(=O)CC(SCCC(=O)N[C@@H](Cc3cn(CCOCCNCCCCCCOc4cc(OCCCc5c(C)n[nH]c5C)cc(C(=O)O)c4)nn3)C(=O)NCCCCCC(=O)NCCCC[C@H](NC(=O)N[C@@H](CCC(=O)O)C(=O)O)C(=O)O)C2=O)C(C)C)cc1)C(C)C (stereo partly shown),MTT,,372 nM
N.N.[Cl][Pt][Cl],MTT,24 h,2330 nM
CC[C@@]1(OC(=O)C(C)c2cccc(C(=O)c3ccccc3)c2)C(=O)OCc2c1cc1n(c2=O)Cc2cc3cc4c(cc3nc2-1)OCO4 (stereo partly shown),MTT,,270 nM
C[C@]12C=CC(=O)C[C@@H]1CC[C@@H]1[C@@H]2C(=O)C[C@@]2(C)[C@H]1CC[C@]2(C)O,MTT,24 h,19200 nM
CC[C@@]1(OC(=O)[C@@H](N)C(C)C)C(=O)OCc2c1cc1n(c2=O)Cc2cc3cc4c(cc3nc2-1)OCO4,MTT,,114 nM
CC(C)[C@]12O[C@H]1[C@@H]1O[C@]13[C@]1(O[C@H]1C[C@H]1C4=C(CC[C@@]13C)C(=O)OC4)[C@@H]2O,thymidine uptake,3 h,41 nM
CC[C@@]1(OC(=O)C(C)c2ccc(CC(C)C)cc2)C(=O)OCc2c1cc1n(c2=O)Cc2cc3cc4c(cc3nc2-1)OCO4 (stereo partly shown),MTT,,> 5000 nM
N#Cc1ccc(NC(=S)NN=Cc2ccc(O)cc2)cc1,,72 h,91 µg/mL
COc1cc(C(=O)c2cc3c(-c4ccccc4)c(OC)ccc3o2)cc(OC)c1OC,,,25000 nM
N.N.[Cl][Pt][Cl],MTT,48 h,17000 nM
COc1c2c(cc3c1OCO3)[C@]13C=C[C@H](OC)C[C@@H]1[N@](C2)C[C@H]3OC(=O)c1ccc2ccccc2c1,WST-1,48 h,> 10000 nM
N#Cc1ccc(NC(=S)NN=Cc2ccccc2)cc1,,72 h,67 µg/mL
Nc1cc(Cl)c(Cl)cc1N,,72 h,50000 nM
CC[C@H](C)[C@H](N)C(=O)O[C@]1(CC)C(=O)OCc2c1cc1n(c2=O)Cc2cc3cc4c(cc3nc2-1)OCO4,MTT,,124 nM
N.N.[Cl][Pt][Cl],,72 h,0.22 µg/mL
CC[C@@]1(O)C(=O)OCc2c1cc1n(c2=O)Cc2cc3cc4c(cc3nc2-1)OCO4,MTT,72 h,26 nM
O=C(Cc1ccc2ccccc2c1)N[C@H](Cc1ccccc1)C(=O)N[C@@H](Cc1ccccc1)C(=O)N[C@@H](Cc1ccc(OP(=O)(O)O)cc1)C(=O)O,MTT,48 h,> 500000 nM
CC[C@@]1(OC(=O)Cc2c(C)n(C(=O)c3ccc(Cl)cc3)c3ccc(OC)cc23)C(=O)OCc2c1cc1n(c2=O)Cc2cc3cc4c(cc3nc2-1)OCO4,MTT,,306 nM
N#Cc1ccc(NC(=S)NN)cc1,,72 h,11 µg/mL
